Measured values from ChEMBL document CHEMBL1145499, “Asiatic acid and corosolic acid enhance the susceptibility of Pseudomonas aeruginosa biofilms to tobramycin” (2007).

Tests used:
Type in all cases: functional
[1] = test system: Pseudomonas aeruginosa; experiment: Antibacterial activity against Pseudomonas aeruginosa PAO1 assessed as log reduction of bacterial count at 100 ug/ml by rotating disk reactor method
Summary of the method: (§1)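 Rotating disk reactor (~200 rpm, 180 ml, 60-min residence, ca. 26°C) with polystyrene coupons and P. aeruginosa PAO1 inoculated per ASTM E-2196-02. Biofilms were grown 24 h in batch, then 24 h under flow. Compound was added to ~100 µg/ml final (ethanol or DMSO vehicle) for 24 h in batch. Coupons then received 100 µg/ml tobramycin or PBS for 2 h at room temperature. LR = negative-control mean log10 CFU/cm2 minus treated mean, three coupons per set.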

[2] = test system: Pseudomonas aeruginosa; experiment: Antibacterial activity against Pseudomonas aeruginosa PAO1
[3] = test system: Pseudomonas aeruginosa; experiment: Antibacterial activity against Pseudomonas aeruginosa PAO1 assessed as log reduction of bacterial count at 50 ug/ml by CDC biofilm reactor method
Summary of the method: (§2)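 CDC-type biofilm reactor with PAO1 on polystyrene coupons, grown 24 h batch then 24 h continuous flow. Medium was fed at 13 ml/min, giving ~27 min residence. Coupon treatments, inoculum, medium and analysis matched the rotating disk runs: sonication, plate counts, log10 CFU/cm2, and log reduction against untreated control.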

[4] = test system: Pseudomonas aeruginosa; experiment: Antibacterial activity against Pseudomonas aeruginosa PAO1 assessed as log reduction of bacterial count at 10 ug/ml by rotating disk reactor method
[5] = test system: Pseudomonas aeruginosa; experiment: Antibacterial activity against Pseudomonas aeruginosa PAO1 assessed as log reduction of bacterial count at 50 ug/ml by rotating disk reactor method
[6] = test system: Pseudomonas aeruginosa; experiment: Antibacterial activity against Pseudomonas aeruginosa PAO1 assessed as log reduction of bacterial count by rotating disk reactor method; summary of the method: as §1
[7] = test system: Pseudomonas aeruginosa; experiment: Antibacterial activity against Pseudomonas aeruginosa PAO1 assessed as log reduction of bacterial count at 100 ug/ml by CDC biofilm reactor method; summary of the method: as §2

MIC [2] [µg/mL] | Compound | Activity [1] | Activity [3] | Activity [4] | Activity [5] | Activity [6] | Activity [7]
≥ 128 | C[C@H]1[C@H](C)CC[C@]2(C(=O)O)CC[C@]3(C)C(=CC[C@@H]4[C@@]5(C)C[C@@H](O)[C@H](O)[C@@](C)(CO)[C@@H]5CC[C@]43C)[C@H]12 [ASIATIC ACID] | 0.19 | 0.8 | 0.14 | 0.12 | – | –
≥ 1 | O=C(O)c1cn(C2CC2)c2cc(N3CCNCC3)c(F)cc2c1=O [CIPROFLOXACIN] | – | – | – | – | -0.29 | –
> 128 | C[C@H]1[C@H](C)CC[C@]2(C(=O)O)CC[C@]3(C)C(=CC[C@@H]4[C@@]5(C)C[C@@H](O)[C@H](O)C(C)(C)[C@@H]5CC[C@]43C)[C@H]12 [COROSOLIC ACID] | 0.02 | – | – | -0.04 | – | 0.7
– | NC[C@H]1O[C@H](O[C@H]2[C@H](O)[C@@H](O[C@H]3O[C@H](CO)[C@@H](O)[C@H](N)[C@H]3O)[C@H](N)C[C@@H]2N)[C@H](N)C[C@@H]1O [TOBRAMYCIN] | 1.36 | – | 1.51 | 0.78 | 0.4 | –
